The source made the active and inactive calls. No cut-off for these calls is given here.
Tests used:
[1] = target: Prostaglandin E2 receptor EP2 subtype (Homo sapiens, UniProt P43116); test: Displacement of [3H]PGE2 from human EP2 receptor expressed in HEK293-EBNA cells by scintillation counting; format: cell-based
Outline: (§1)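 Radioligand binding on membranes from HEK 293(EBNA) clonal lines overexpressing each prostanoid receptor, using the respective 3H-prostaglandin or thromboxane ligand; EP4 binding also run with 10% human serum; Ki as means of at least three experiments (rEP2, rEP3 n = 1).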

[2] = target: T1, Prostaglandin E2 receptor EP3 subtype (Homo sapiens, UniProt P43115); test: Displacement of [3H]PGE2 from human EP3 receptor expressed in HEK293-EBNA cells by scintillation counting; format: cell-based; outline: as §1
T1 sequence (P43115 whole entry): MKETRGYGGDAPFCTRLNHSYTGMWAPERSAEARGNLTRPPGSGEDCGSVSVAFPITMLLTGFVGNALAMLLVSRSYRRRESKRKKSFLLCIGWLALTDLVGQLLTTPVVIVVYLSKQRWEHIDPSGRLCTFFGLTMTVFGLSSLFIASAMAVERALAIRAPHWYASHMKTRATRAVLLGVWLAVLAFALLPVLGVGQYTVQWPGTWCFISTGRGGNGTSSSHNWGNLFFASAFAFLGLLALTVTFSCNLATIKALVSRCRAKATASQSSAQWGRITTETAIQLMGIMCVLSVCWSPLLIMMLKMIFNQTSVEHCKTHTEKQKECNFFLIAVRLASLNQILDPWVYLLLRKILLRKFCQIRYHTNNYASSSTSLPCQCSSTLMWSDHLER

Prostacyclin receptor = Prostacyclin receptor (Homo sapiens, UniProt P43119); test: Displacement of [3H]iloprost from human IP receptor expressed in HEK293-EBNA cells by scintillation counting; format: cell-based; outline: as §1
Sequence of Prostacyclin receptor (P43119 whole entry): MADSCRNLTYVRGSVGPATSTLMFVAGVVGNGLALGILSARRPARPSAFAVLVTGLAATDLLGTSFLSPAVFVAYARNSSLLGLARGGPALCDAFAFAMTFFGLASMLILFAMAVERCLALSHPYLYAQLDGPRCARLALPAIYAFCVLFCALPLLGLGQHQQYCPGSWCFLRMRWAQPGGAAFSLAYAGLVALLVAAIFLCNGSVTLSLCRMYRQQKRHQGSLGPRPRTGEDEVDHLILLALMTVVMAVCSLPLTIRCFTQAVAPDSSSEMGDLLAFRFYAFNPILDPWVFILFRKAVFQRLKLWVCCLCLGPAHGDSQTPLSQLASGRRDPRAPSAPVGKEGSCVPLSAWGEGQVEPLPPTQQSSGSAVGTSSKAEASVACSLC

Thromboxane A2 receptor = target: T2, Thromboxane A2 receptor (Homo sapiens, UniProt P21731); test: Displacement of [3H]SQ29548 from human TP receptor expressed in HEK293-EBNA cells by scintillation counting; format: cell-based; outline: as §1
T2 sequence (P21731 whole entry): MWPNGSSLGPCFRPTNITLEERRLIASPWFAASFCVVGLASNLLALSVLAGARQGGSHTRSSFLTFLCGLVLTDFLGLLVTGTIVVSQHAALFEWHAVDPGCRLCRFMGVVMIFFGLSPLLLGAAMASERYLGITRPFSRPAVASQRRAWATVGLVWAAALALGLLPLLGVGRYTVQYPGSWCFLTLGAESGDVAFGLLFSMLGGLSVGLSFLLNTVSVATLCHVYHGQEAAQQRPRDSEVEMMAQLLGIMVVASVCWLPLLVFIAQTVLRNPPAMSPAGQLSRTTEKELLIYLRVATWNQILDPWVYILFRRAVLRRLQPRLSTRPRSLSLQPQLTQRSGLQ

[3] = target: T3, Prostaglandin E2 receptor EP4 subtype (Homo sapiens, UniProt P35408); test: Antagonist activity at human EP4 receptor expressed in HEK293 cells assessed as inhibition of PGE2-induced cAMP accumulation by scintillation proximity assay; format: functional, cell-based
T3 sequence (P35408 whole entry): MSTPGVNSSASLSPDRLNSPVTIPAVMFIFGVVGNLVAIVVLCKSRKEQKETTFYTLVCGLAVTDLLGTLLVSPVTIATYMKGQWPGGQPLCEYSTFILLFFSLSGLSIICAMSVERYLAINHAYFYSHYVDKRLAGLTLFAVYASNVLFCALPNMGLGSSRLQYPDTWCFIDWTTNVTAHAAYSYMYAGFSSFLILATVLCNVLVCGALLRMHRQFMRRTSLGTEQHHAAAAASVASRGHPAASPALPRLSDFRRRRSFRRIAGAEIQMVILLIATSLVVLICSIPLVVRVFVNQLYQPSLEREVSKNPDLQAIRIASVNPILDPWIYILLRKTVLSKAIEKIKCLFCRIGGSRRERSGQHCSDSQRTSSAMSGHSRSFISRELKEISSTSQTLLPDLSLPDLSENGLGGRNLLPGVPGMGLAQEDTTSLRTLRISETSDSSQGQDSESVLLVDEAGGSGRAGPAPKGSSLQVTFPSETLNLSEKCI
Outline: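 HEK 293 cells; inhibition of PGE2-induced cAMP accumulation measured, with and without 10% human serum; means of at least three experiments.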

[4] = target: T3, Prostaglandin E2 receptor EP4 subtype; test: Displacement of [3H]PGE2 from human EP4 receptor expressed in HEK293-EBNA cells by scintillation counting in presence of 10% human serum; format: cell-based
Outline: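 Radioligand binding on membranes from HEK 293(EBNA) clonal cells overexpressing human EP4, [3H]PGE2 as tracer, run with 10% human serum added to assess serum protein binding; Ki values are means of at least three experiments.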

[5] = target: T4, Prostaglandin E2 receptor EP3 subtype (Rattus norvegicus, UniProt P34980); test: Displacement of [3H]PGE2 from rat EP3 receptor expressed in HEK293-EBNA cells by scintillation counting; format: cell-based; outline: as §1
T4 sequence (P34980 whole entry): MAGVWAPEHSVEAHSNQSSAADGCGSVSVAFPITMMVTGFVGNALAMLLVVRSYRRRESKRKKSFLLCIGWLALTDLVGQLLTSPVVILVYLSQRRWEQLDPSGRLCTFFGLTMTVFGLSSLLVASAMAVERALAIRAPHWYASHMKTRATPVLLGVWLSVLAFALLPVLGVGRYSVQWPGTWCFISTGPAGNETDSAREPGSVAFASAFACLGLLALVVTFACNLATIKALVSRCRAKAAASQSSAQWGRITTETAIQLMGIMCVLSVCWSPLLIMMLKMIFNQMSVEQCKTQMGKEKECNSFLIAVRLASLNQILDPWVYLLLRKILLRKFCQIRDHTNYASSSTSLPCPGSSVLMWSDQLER

Rattus norvegicus [6] = test: Analgesic activity in po dosed Sprague-Dawley rat assessed as inhibition of carrageenan-induced mechanical hyperalgesia relative to control; format: functional
Outline: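 SD rats given subplantar carrageenan; compound dosed orally as a single dose; mechanical hyperalgesia read at 3 h post carrageenan, 1 h post dose; inhibition expressed vs vehicle control; n = 10-20/group; 1-way ANOVA/Dunnett's.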

Rattus norvegicus [7] = organism: Rattus norvegicus; test: Analgesic activity against complete Freund's adjuvant-induced Sprague-Dawley rat inflammatory pain assessed as inhibition of chronic paw swelling; format: functional
Outline: (§2)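 Adjuvant-induced arthritis in rats: CFA injected into primary paw on day 0; oral dosing in 0.5% methocel once daily for 9 days starting day 9; secondary paw swelling measured; plasma levels taken 24 h after final dose; n = 7/group; 1-way ANOVA/Dunnett's vs vehicle.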

Rattus norvegicus [8] = organism: Rattus norvegicus; test: Analgesic activity against complete Freund's adjuvant-induced Sprague-Dawley rat inflammatory pain assessed as inhibition of chronic paw swelling at plasma concentration of 4 nM after 24 hrs; format: functional, organism-based; outline: as §2
Rattus norvegicus [9] = test: Plasma concentration in complete Freund's adjuvant-induced Sprague-Dawley rat inflammatory pain model at 0.1 mg/kg/day, po; format: ADME, organism-based; set-up: route oral; settings: in vivo; outline: as §2
Rattus norvegicus [10] = test: Gastrointestinal toxicity in Sprague-Dawley rat assessed as urinary excretion of 51Cr-EDTA at 3 to 30 mg/kg/day, po once daily for 5 days; format: organism-based, Urine; set-up: route oral; settings: in vivo, 120 h
Outline: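 Male SD rats dosed orally once daily in 0.5% methocel (3, 10, 30 mg/kg for 5 days, or 5 mg/kg for 3 days); single oral 51Cr-EDTA given on day 4 or day 2 respectively; urinary 51Cr excretion as GI permeability index; n = 5/group treated, 4 vehicle; 1-way ANOVA/Dunnett's.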

[11] = Half life in Sprague-Dawley rat at 5 mg/kg, iv; format: ADME, organism-based; set-up: dose 5 mg/kg, route intravenous; settings: in vivo
Outline: (§3)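 Overnight-fasted animals dosed po in 0.5% methocel or iv in 60% PEG 200; plasma from serial blood samples stored at -10 °C, protein-precipitated with equal volume acetonitrile/0.1% formic acid, analysed by LC/MS/MS with internal standard against spiked blank-plasma standards; Cmax from po data, half-life from iv data.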

[12] = Cmax in C57BL/6 mouse at 20 mg/kg, po; format: ADME, organism-based; set-up: dose 20 mg/kg, route oral; settings: in vivo; outline: as §3
[13] = Half life in C57BL/6 mouse at 5 mg/kg, iv; format: ADME, organism-based; set-up: dose 5 mg/kg, route intravenous; settings: in vivo; outline: as §3
[14] = Volume of distribution at steady state in Beagle dog at 5 mg/kg, po and 1 mg/kg, iv; format: ADME, organism-based, Canis lupus familiaris; settings: in vivo, read-out: Vdss; outline: as §3
Cynomolgus monkey = test: Volume of distribution at steady state in cynomolgus monkey at 5 mg/kg, po and 1 mg/kg, iv; format: ADME, organism-based, Macaca fascicularis; settings: in vivo; outline: as §3

Sequence of Prostaglandin E2 receptor EP2 subtype (P43116 whole entry): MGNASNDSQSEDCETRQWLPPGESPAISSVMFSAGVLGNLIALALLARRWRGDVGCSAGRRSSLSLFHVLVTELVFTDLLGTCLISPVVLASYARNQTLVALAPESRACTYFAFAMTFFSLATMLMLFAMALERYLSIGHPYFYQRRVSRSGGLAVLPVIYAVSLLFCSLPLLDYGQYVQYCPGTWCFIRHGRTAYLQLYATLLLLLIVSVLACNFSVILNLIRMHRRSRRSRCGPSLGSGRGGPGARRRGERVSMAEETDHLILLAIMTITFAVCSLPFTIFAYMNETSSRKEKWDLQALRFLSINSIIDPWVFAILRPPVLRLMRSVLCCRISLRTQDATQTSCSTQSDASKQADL

Ki [1]: 5.9 µM
Ki [2]: > 7.9 µM
Ki (Prostacyclin receptor): > 22 µM
Ki (Thromboxane A2 receptor): > 6.8 µM
IC50 [3]: 0.0025 µM
Ki [4]: 0.00097 µM
Ki [5]: 3.3 µM
concentration (Rattus norvegicus [9]): 4 nM
half-life [11]: 4.5 h
Cmax [12]: 1400 nM
half-life [13]: 15 h
Vd [14]: 0.91 L/kg
Vdss (Cynomolgus monkey): 7.9 L/kg
SMILES: Cc1sc(C)c(C(=O)NC2(c3ccc(C(=O)O)cc3)CC2)c1Cc1ccc(C(F)(F)F)cc1
inhibition (INH) (Rattus norvegicus [6]): 60%
Activity (Rattus norvegicus [7]): Dose-dependent effect
ED50 (Rattus norvegicus [7]): 0.02 mg/kg
Activity (Rattus norvegicus [8]): Active
Activity (Rattus norvegicus [10]): Non-toxic

From ChEMBL document CHEMBL1157608, “The discovery of 4-{1-[({2,5-dimethyl-4-[4-(trifluoromethyl)benzyl]-3-thienyl}carbonyl)amino]cyclopropyl}benzoic acid (MK-2894), a potent and selective prostaglandin E2 subtype 4 receptor antagonist” (J Med Chem, 2010)
